Assay: Toxicity liver stage against HepG2, at 10uM
Assay type: cell-based
Design: test concentration 10 uM, cell line HepG2-A16-CD81EGFP
Conditions: human, HepG2-A16-CD81EGFP cells; read-out: INHIBITION
Procedure, shortened: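 Uninfected HepG2-A16-CD81EGFP cells, 3 × 10^3 per well, 1536-well, plated on prespotted compound at 10 μM final, parasite-free screening media added to match infected plates; puromycin 10 μM positive, DMSO 0.5% negative; run in parallel with 48 h PbLuc assay at 37 °C, 5% CO2; viability by CellTiter-Glo luminescence, normalized to controls.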

CS(=O)(=O)c1ccc(OCCCN2CCc3cncnc3C2)cc1
cytotoxicity at 10 µM: -15.3%

O=C(Cn1cc(-n2cccc2)cn1)NCC1CCC1
cytotoxicity at 10 µM: 14.7%

CS(=O)(=O)c1ccc(CNC(=O)NCC2CCOC2)cc1 (stereo unspecified)
cytotoxicity at 10 µM: -9.22%

COc1ccc(CCNC(=O)NC2CCCC2)cc1OC
cytotoxicity at 10 µM: -10.9%

Cc1cccc(CN2CCn3cc(Cn4cccn4)nc3C2)n1
cytotoxicity at 10 µM: 3.27%

c1cnc(N2CCCC3(COCCN(CC4CC4)C3)C2)nc1 (stereo unspecified)
cytotoxicity at 10 µM: 3.22%

CC(C(=O)NCc1ccc(-n2cncn2)nc1)n1ccnc1 (stereo unspecified)
cytotoxicity at 10 µM: 0.409%

CCc1nccn1-c1cccc(C2CCCN2)n1 (stereo unspecified)
cytotoxicity at 10 µM: -5.77%

Cc1ccncc1C(=O)N1CCCC(C(=O)CCc2ccccc2)C1 (stereo unspecified)
cytotoxicity at 10 µM: 18%

CCN(Cc1cccc(-c2ccncc2)c1)S(N)(=O)=O
cytotoxicity at 10 µM: -12.6%

COc1cc2cc(C(=O)N[C@@H](C)C(=O)O)n(C)c2c(OC)c1OC
cytotoxicity at 10 µM: 12.5%

O=C(C1CCOc2ccccc21)N1CCOc2ccc(F)cc21 (stereo unspecified)
cytotoxicity at 10 µM: -7.54%

COc1cccc(-c2n[nH]cc2CNC2CCN(C(C)C)CC2)c1
cytotoxicity at 10 µM: 0.353%

NC1(c2nc(C(F)(F)F)cc(=O)[nH]2)CCCCC1
cytotoxicity at 10 µM: 11%

O=C1[C@H]2CN(c3ncccn3)C[C@H]2CN1Cc1ccncc1
cytotoxicity at 10 µM: -12.1%

CNc1ccc(C)cc1C(=O)N1CCCC2(CCNC2)C1 (stereo unspecified)
cytotoxicity at 10 µM: -6.63%

O=C(Cc1ccccn1)N1C[C@H](OCc2cccnc2)[C@H]2COC[C@H]21
cytotoxicity at 10 µM: 12.3%

CCCC(=O)N1CCCN(C(=O)c2oc(C)nc2C)CC1
cytotoxicity at 10 µM: -3.92%

Cc1ccc(-c2cc(N)c(=O)n(C(C)C(=O)NCC3CCCCC3)n2)s1 (stereo unspecified)
cytotoxicity at 10 µM: -13.9%

Cc1nc(C)n(CC2CN(Cc3cccs3)Cc3nccn3C2)n1 (stereo unspecified)
cytotoxicity at 10 µM: -133%

c1ccc2oc(CCCN3CCCCC3Cn3cncn3)nc2c1 (stereo unspecified)
cytotoxicity at 10 µM: -10.2%

CC(C)n1nc2c(cc1=O)CN(c1ncnc3ccccc13)CC2
cytotoxicity at 10 µM: 52.2%

CCN(CC)c1nc2ccsc2c(=O)n1CCC(=O)NCc1ccco1
cytotoxicity at 10 µM: 9.87%

CC(NC(=O)NCc1ccccn1)c1ccc2c(c1)CCC(=O)N2 (stereo unspecified)
cytotoxicity at 10 µM: 7.47%

Cc1ccc2nc3n(c2c1)[C@@H](CNCc1nccs1)COC3
cytotoxicity at 10 µM: -4.31%

CCC(CNC(=O)Cn1ccnc1)Oc1cccc(F)c1 (stereo unspecified)
cytotoxicity at 10 µM: -45.8%

N#Cc1cccc(NC2CC(=O)N(C3Cc4ccccc4C3)C2)n1 (stereo unspecified)
cytotoxicity at 10 µM: -141%

CCc1nnc2n1CCN(C(=O)c1cc(Cl)c[nH]1)C2
cytotoxicity at 10 µM: -6.1%

CCN1CCC2(COCc3cnc(NCC4CC4)nc32)C1 (stereo unspecified)
cytotoxicity at 10 µM: -12.9%

Cc1ccsc1C(Cc1ccccc1)NC(=O)CSCC(N)=O (stereo unspecified)
cytotoxicity at 10 µM: 8.13%

COC[C@@]12CCO[C@@H]1CCN(C(=O)CCc1ccccc1Cl)C2
cytotoxicity at 10 µM: 7.69%

COCCC1(C(=O)O)CCCN(Cc2cc3c(cc2C)OCO3)C1 (stereo unspecified)
cytotoxicity at 10 µM: -2.37%

Cc1cc(NC(=O)Cn2ccc(-c3ccc4c(c3)OCO4)n2)n(C)n1
cytotoxicity at 10 µM: 6.28%

Cc1ccc(C(CNCc2ncc[nH]2)N2CCOCC2)s1 (stereo unspecified)
cytotoxicity at 10 µM: 12%

NC(=O)c1cncc(-n2ccc(-c3cnccn3)n2)c1
cytotoxicity at 10 µM: -11.9%

CCS(=O)(=O)N1CCC2(CCN(C(=O)c3cccs3)CC2)CC1
cytotoxicity at 10 µM: -99.9%

CC(C)c1noc(C(C)N2CCC(c3nc4ccccc4[nH]3)CC2)n1 (stereo unspecified)
cytotoxicity at 10 µM: -3.17%

Cc1nccc(NCc2cncc3c2CCN(S(C)(=O)=O)C3)n1
cytotoxicity at 10 µM: -99.4%

COCC1CN(C(=O)Nc2cc(-n3cccc3)ccc2F)CCO1 (stereo unspecified)
cytotoxicity at 10 µM: 3.61%

O=C(Nc1ccccc1-c1cccs1)N1CCN(CC(F)F)CC1
cytotoxicity at 10 µM: -2.11%

CNC(=O)c1sc2ccccc2c1CC1CCCCN1Cc1ncc[nH]1 (stereo unspecified)
cytotoxicity at 10 µM: 2.35%

Cc1cccc(C(C(=O)N2CCN(C(=O)c3ccc[nH]3)CC2)N(C)C)c1 (stereo unspecified)
cytotoxicity at 10 µM: -7.55%

CN(CCNC(=O)NCc1ccsc1)C1CCCC1
cytotoxicity at 10 µM: -12.4%

COCCc1noc(-c2ccc(N[C@H]3CCCCNC3=O)nc2)n1
cytotoxicity at 10 µM: 6.9%

CCn1nnc2c1C(COC)CN(C(=O)Cc1cccs1)C2 (stereo unspecified)
cytotoxicity at 10 µM: -15.5%

COC(=O)N1CCc2ccc(NC(=O)c3cn(C)nn3)cc2C1
cytotoxicity at 10 µM: -1.3%

CCn1ccc(C(=O)N2CCCN(Cc3ccccc3F)CC2)cc1=O
cytotoxicity at 10 µM: 9.47%

O=C(Nc1cnn(C2CCOCC2)c1)c1ccc2c(c1)OCO2
cytotoxicity at 10 µM: 3.07%

COCCc1noc(CN(C)C2CCCN(c3ccc(C)nn3)C2)n1 (stereo unspecified)
cytotoxicity at 10 µM: 19.3%

CCc1nc(CN2CCCC(NCc3nnc(C4CC4)n3C)C2)no1 (stereo unspecified)
cytotoxicity at 10 µM: -2.97%

Cc1n[nH]c(C)c1-c1nccnc1CC1CCNC1 (stereo unspecified)
cytotoxicity at 10 µM: -4.96%

Cc1cnn(CC2CCN(CC(O)c3ccccc3F)CC2)c1 (stereo unspecified)
cytotoxicity at 10 µM: -5.18%

Cc1ccc2cc(C(=O)N3CCN(C(=O)c4ccoc4)CC3)[nH]c2c1
cytotoxicity at 10 µM: -43.6%

CN1CCN(CC2(O)CCCN(S(=O)(=O)c3cn[nH]c3)CC2)CC1 (stereo unspecified)
cytotoxicity at 10 µM: 2.25%

Cc1ncc2c(n1)CN(CC(=O)NCCOc1ccccc1)CC2
cytotoxicity at 10 µM: -8.66%

CSc1ccc(C(CNC(C)=O)N2CCc3sccc3C2)cc1 (stereo unspecified)
cytotoxicity at 10 µM: 6.84%
